Measurements as given in paper PMC10238757 (Pharmacology Research & Perspectives, 2023).
Like-named read-outs stand apart in the source and are kept apart here. Marks after values point to notes of the source that are not given here.

Tests used:
healthy participants [1] = assay: Safety and tolerability, multiple ascending dose; format: in vivo, human; details: MAD 500 mg QW, N=7
In short: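 AEs in healthy participants given oral test compound or placebo, recorded with grade and relation to treatment. Laboratory analyses, clinical parameters and suicidality were also monitored. Observation ran 360 h after dosing. Summaries were descriptive, with no formal statistics; parts 1–2 blinded and placebo-controlled, part 3 open-label.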

HIV-1 = details: cited from earlier work
dogs = assay: Dose ranging and good laboratory practice toxicology studies in dogs; format: in vivo
healthy participants [2] = details: for Abdominal pain, n occurrences (% of cohort) / All-cause AEs Grade 2, n occurrences (% of cohort) / All-cause AEs Grade 3/4, n occurrences (% of cohort) / All-cause AEs, n occurrences (% of cohort) / Constipation, n occurrences (% of cohort) / Diarrhea, n occurrences (% of cohort) / Drug-related AEs Grade 2, n occurrences (% of cohort) / Drug-related AEs Grade 3/4, n occurrences (% of cohort) / Drug-related AEs, n occurrences (% of cohort) / Headache, n occurrences (% of cohort) / MDSD, n occurrences (% of cohort): N=6

C=C(C)[C@@H]1CC[C@]2(NCCN3CCS(=O)(=O)CC3)CC[C@]3(C)[C@H](CC[C@@H]4[C@@]5(C)CC=C(C6=CC[C@@](COc7ncccc7C#N)(C(=O)O)CC6)C(C)(C)[C@@H]5CC[C@]43C)[C@@H]12 [GSK'937]
0: Constipation, n occurrences (% of cohort) (healthy participants [1]) | Drug-related AEs Grade 2, n occurrences (% of cohort) (healthy participants [1]) | Drug-related AEs Grade 3/4, n occurrences (% of cohort) (healthy participants [1]) | Headache, n occurrences (% of cohort) (healthy participants [1]) | All-cause AEs Grade 2, n occurrences (% of cohort) (healthy participants [2]; SAD 10 mg) | All-cause AEs Grade 3/4, n occurrences (% of cohort) (healthy participants [2]; SAD 10 mg) | Constipation, n occurrences (% of cohort) (healthy participants [2]; SAD 10 mg) | Diarrhea, n occurrences (% of cohort) (healthy participants [2]; SAD 10 mg) | Drug-related AEs Grade 2, n occurrences (% of cohort) (healthy participants [2]; SAD 10 mg) | Drug-related AEs Grade 3/4, n occurrences (% of cohort) (healthy participants [2]; SAD 10 mg) | MDSD, n occurrences (% of cohort) (healthy participants [2]; SAD 10 mg) | Abdominal pain, n occurrences (% of cohort) (healthy participants [2]; SAD 30 mg) | All-cause AEs Grade 3/4, n occurrences (% of cohort) (healthy participants [2]; SAD 30 mg) | Diarrhea, n occurrences (% of cohort) (healthy participants [2]; SAD 30 mg) | Drug-related AEs Grade 3/4, n occurrences (% of cohort) (healthy participants [2]; SAD 30 mg) | Headache, n occurrences (% of cohort) (healthy participants [2]; SAD 30 mg) | Abdominal pain, n occurrences (% of cohort) (healthy participants [2]; SAD 80 mg) | All-cause AEs Grade 2, n occurrences (% of cohort) (healthy participants [2]; SAD 80 mg) | All-cause AEs Grade 3/4, n occurrences (% of cohort) (healthy participants [2]; SAD 80 mg) | Constipation, n occurrences (% of cohort) (healthy participants [2]; SAD 80 mg) | Diarrhea, n occurrences (% of cohort) (healthy participants [2]; SAD 80 mg) | Drug-related AEs Grade 2, n occurrences (% of cohort) (healthy participants [2]; SAD 80 mg) | Drug-related AEs Grade 3/4, n occurrences (% of cohort) (healthy participants [2]; SAD 80 mg) | MDSD, n occurrences (% of cohort) (healthy participants [2]; SAD 80 mg) | All-cause AEs Grade 3/4, n occurrences (% of cohort) (healthy participants [2]; SAD 320 mg) | Constipation, n occurrences (% of cohort) (healthy participants [2]; SAD 320 mg) | Drug-related AEs Grade 2, n occurrences (% of cohort) (healthy participants [2]; SAD 320 mg) | Drug-related AEs Grade 3/4, n occurrences (% of cohort) (healthy participants [2]; SAD 320 mg) | Headache, n occurrences (% of cohort) (healthy participants [2]; SAD 320 mg) | MDSD, n occurrences (% of cohort) (healthy participants [2]; SAD 320 mg) | All-cause AEs Grade 3/4, n occurrences (% of cohort) (healthy participants [2]; SAD 640 mg) | Drug-related AEs Grade 3/4, n occurrences (% of cohort) (healthy participants [2]; SAD 640 mg) | Headache, n occurrences (% of cohort) (healthy participants [2]; SAD 640 mg) | Abdominal pain, n occurrences (% of cohort) (healthy participants [2]; SAD 800 mg) | All-cause AEs Grade 3/4, n occurrences (% of cohort) (healthy participants [2]; SAD 800 mg) | Constipation, n occurrences (% of cohort) (healthy participants [2]; SAD 800 mg) | Drug-related AEs Grade 3/4, n occurrences (% of cohort) (healthy participants [2]; SAD 800 mg) | Headache, n occurrences (% of cohort) (healthy participants [2]; SAD 800 mg)
3 (17): All-cause AEs, n occurrences (% of cohort) (healthy participants [2]; SAD 10 mg) | Drug-related AEs, n occurrences (% of cohort) (healthy participants [2]; SAD 10 mg)
1 (14): MDSD, n occurrences (% of cohort) (healthy participants [1])
No deaths or SAEs occurred: deaths or SAEs (healthy participants [2]; SAD)
3 (43): Drug-related AEs, n occurrences (% of cohort) (healthy participants [1])
2 (33): Constipation, n occurrences (% of cohort) (healthy participants [2]; SAD 30 mg) | Diarrhea, n occurrences (% of cohort) (healthy participants [2]; SAD 800 mg) | Drug-related AEs, n occurrences (% of cohort) (healthy participants [2]; SAD 800 mg)
low nanomolar: potency in vitro (HIV-1)
1 (17): Abdominal pain, n occurrences (% of cohort) (healthy participants [2]; SAD 10 mg) | Headache, n occurrences (% of cohort) (healthy participants [2]; SAD 10 mg) | All-cause AEs Grade 2, n occurrences (% of cohort) (healthy participants [2]; SAD 30 mg) | Drug-related AEs Grade 2, n occurrences (% of cohort) (healthy participants [2]; SAD 30 mg) | Drug-related AEs, n occurrences (% of cohort) (healthy participants [2]; SAD 30 mg) | MDSD, n occurrences (% of cohort) (healthy participants [2]; SAD 30 mg) | Drug-related AEs, n occurrences (% of cohort) (healthy participants [2]; SAD 80 mg) | Headache, n occurrences (% of cohort) (healthy participants [2]; SAD 80 mg) | Abdominal pain, n occurrences (% of cohort) (healthy participants [2]; SAD 320 mg) | All-cause AEs Grade 2, n occurrences (% of cohort) (healthy participants [2]; SAD 320 mg) | Diarrhea, n occurrences (% of cohort) (healthy participants [2]; SAD 320 mg) | Abdominal pain, n occurrences (% of cohort) (healthy participants [2]; SAD 640 mg) | Constipation, n occurrences (% of cohort) (healthy participants [2]; SAD 640 mg) | Diarrhea, n occurrences (% of cohort) (healthy participants [2]; SAD 640 mg) | All-cause AEs Grade 2, n occurrences (% of cohort) (healthy participants [2]; SAD 800 mg) | Drug-related AEs Grade 2, n occurrences (% of cohort) (healthy participants [2]; SAD 800 mg) | MDSD, n occurrences (% of cohort) (healthy participants [2]; SAD 800 mg)
8 (67): All-cause AEs, n occurrences (% of cohort) (healthy participants [2]; SAD 640 mg)
4 (67): MDSD, n occurrences (% of cohort) (healthy participants [2]; SAD 640 mg)
3 mg/kg: lowest observed adverse effect level (dogs)
4 (50) ^f: All-cause AEs, n occurrences (% of cohort) (healthy participants [2]; SAD 80 mg)
4 (17): Drug-related AEs, n occurrences (% of cohort) (healthy participants [2]; SAD 320 mg)
5 (33): All-cause AEs, n occurrences (% of cohort) (healthy participants [2]; SAD 320 mg)
2 (17): All-cause AEs Grade 2, n occurrences (% of cohort) (healthy participants [2]; SAD 640 mg) | Drug-related AEs Grade 2, n occurrences (% of cohort) (healthy participants [2]; SAD 640 mg) | Drug-related AEs, n occurrences (% of cohort) (healthy participants [2]; SAD 640 mg)
5 (50): All-cause AEs, n occurrences (% of cohort) (healthy participants [2]; SAD 30 mg)
4 (33): All-cause AEs, n occurrences (% of cohort) (healthy participants [2]; SAD 800 mg)
